ChEMBL document CHEMBL1147450, “N2-benzyl-N1-(1-(1-naphthyl)ethyl)-3-phenylpropane-1,2-diamines and conformationally restrained indole analogues: development of calindol as a new calcimimetic acting at the calcium sensing receptor” (Bioorg Med Chem Lett, 2004)

biological target: T1, Extracellular calcium-sensing receptor (Rattus norvegicus) (UniProt P48442); experiment: Maximal stimulation of [3H]-inositol phosphates production in CHO cells expressing rat Calcium sensing receptor (CaSR) at 10 mM [Ca2+]; type: functional, cell-based
T1 sequence (whole entry): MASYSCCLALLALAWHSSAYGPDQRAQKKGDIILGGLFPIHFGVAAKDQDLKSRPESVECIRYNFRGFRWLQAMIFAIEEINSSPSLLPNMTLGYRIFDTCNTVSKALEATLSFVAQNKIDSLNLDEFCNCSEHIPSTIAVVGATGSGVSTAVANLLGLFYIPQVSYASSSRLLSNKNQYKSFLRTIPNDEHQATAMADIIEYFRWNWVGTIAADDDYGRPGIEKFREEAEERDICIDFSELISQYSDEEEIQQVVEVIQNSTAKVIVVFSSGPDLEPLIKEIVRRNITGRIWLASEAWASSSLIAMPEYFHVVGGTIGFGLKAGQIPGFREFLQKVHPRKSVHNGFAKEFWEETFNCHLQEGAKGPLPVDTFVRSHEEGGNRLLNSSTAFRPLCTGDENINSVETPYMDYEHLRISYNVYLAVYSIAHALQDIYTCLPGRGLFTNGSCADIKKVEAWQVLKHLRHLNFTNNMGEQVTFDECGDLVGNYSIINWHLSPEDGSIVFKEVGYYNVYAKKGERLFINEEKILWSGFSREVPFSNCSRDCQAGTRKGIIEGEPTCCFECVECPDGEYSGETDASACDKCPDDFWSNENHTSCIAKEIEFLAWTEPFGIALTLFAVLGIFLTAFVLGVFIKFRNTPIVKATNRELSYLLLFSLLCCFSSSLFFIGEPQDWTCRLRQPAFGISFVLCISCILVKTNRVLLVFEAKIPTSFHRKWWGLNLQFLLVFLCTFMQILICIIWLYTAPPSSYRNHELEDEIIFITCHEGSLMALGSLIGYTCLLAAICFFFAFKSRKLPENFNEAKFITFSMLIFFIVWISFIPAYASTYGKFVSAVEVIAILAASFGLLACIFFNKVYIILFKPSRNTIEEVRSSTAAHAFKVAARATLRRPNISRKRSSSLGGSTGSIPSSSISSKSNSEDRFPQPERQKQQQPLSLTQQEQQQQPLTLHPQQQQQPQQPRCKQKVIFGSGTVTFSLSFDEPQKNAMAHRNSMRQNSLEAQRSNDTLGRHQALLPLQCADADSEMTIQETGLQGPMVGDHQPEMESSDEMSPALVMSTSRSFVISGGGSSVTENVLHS
Summary of the method: (§1)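 CHO cells stably transfected with rat brain CaSR, grown in basal Ham's F-12 (0.3 mM Ca2+, 0.6 mM Mg2+), prelabelled overnight with 0.5 µCi/mL myo-[3H]inositol. Drugs were made as 10 mM ethanol stocks, diluted in basal medium, and incubated at 37 °C with 2 mM extracellular Ca2+. Read-out is [3H]IP accumulation as % of the 10 mM Ca2+ maximal response. Two to five independent experiments in triplicate, mean ± SEM.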

Structure (SMILES)	Accumulation
CC(NCc1cc2ccccc2[nH]1)c1cccc2ccccc12 (racemic)	103%
C[C@H](NCc1cc2ccccc2[nH]1)c1cccc2ccccc12	32%
CC(NCc1cc2ccccc2n1C)c1cccc2ccccc12 (centres undefined)	79%
COc1ccc2[nH]c(CNC(C)c3cccc4ccccc34)cc2c1 (centres undefined)	55%
COc1cc2cc(CNC(C)c3cccc4ccccc34)[nH]c2cc1OC (centres undefined)	34%
CC(NC(=O)c1cc2ccccc2[nH]1)c1cccc2ccccc12 (centres undefined)	2%
CC(NCc1cc2cc(F)ccc2[nH]1)c1cccc2ccccc12 (centres undefined)	87%
COc1ccc(CNC(CNC(C)c2cccc3ccccc23)Cc2ccccc2)cc1OC (centres undefined)	74%
C[C@@H](NCc1cc2ccccc2[nH]1)c1cccc2ccccc12	117%
CC(NCc1cc2cc(Cl)ccc2[nH]1)c1cccc2ccccc12 (centres undefined)	60%
COc1ccc(S(=O)(=O)n2c(CNC(C)c3cccc4ccccc34)cc3ccccc32)cc1OC (centres undefined)	54%

Further lines, results first:

Accumulation	Structure (SMILES)
80%	COc1ccc(CNC(CNC(C)c2cccc3ccccc23)Cc2ccccc2)cc1 (centres undefined)
78%	CC(NCC(Cc1ccccc1)NCc1cccc(Cl)c1)c1cccc2ccccc12 (centres undefined)
98%	CC(NCC(Cc1ccccc1)NCc1ccccc1Cl)c1cccc2ccccc12 (centres undefined)
95%	CC(NCC(Cc1ccccc1)NCc1ccc(F)cc1)c1cccc2ccccc12 (centres undefined)
80%	CC(NCC(Cc1ccccc1)NCc1ccccc1)c1cccc2ccccc12 (centres undefined)

biological target: T2, Extracellular calcium-sensing receptor (Rattus norvegicus, UniProt P48442); experiment: Ability to stimulate [3H]inositol phosphates accumulation in CHO cells expressing rat Calcium sensing receptor (CaSR) at 2 mM [Ca2+]; type: functional, cell-based; summary of the method: as §1
T2 sequence (P48442 whole entry): T1 sequence (whole entry)

EC50	Structure (SMILES)
1.3 µM	CC(NCc1cc2ccccc2[nH]1)c1cccc2ccccc12 (racemic)
1 µM	C[C@@H](NCc1cc2ccccc2[nH]1)c1cccc2ccccc12

biological target: T3, Extracellular calcium-sensing receptor (Homo sapiens, UniProt P41180); experiment: Ability to stimulate [3H]inositol phosphates accumulation in HEK293 cells expressing the human calcium sensing receptor (CaSR) at 2 mM [Ca2+]; type: functional, cell-based
T3 sequence (P41180 whole entry): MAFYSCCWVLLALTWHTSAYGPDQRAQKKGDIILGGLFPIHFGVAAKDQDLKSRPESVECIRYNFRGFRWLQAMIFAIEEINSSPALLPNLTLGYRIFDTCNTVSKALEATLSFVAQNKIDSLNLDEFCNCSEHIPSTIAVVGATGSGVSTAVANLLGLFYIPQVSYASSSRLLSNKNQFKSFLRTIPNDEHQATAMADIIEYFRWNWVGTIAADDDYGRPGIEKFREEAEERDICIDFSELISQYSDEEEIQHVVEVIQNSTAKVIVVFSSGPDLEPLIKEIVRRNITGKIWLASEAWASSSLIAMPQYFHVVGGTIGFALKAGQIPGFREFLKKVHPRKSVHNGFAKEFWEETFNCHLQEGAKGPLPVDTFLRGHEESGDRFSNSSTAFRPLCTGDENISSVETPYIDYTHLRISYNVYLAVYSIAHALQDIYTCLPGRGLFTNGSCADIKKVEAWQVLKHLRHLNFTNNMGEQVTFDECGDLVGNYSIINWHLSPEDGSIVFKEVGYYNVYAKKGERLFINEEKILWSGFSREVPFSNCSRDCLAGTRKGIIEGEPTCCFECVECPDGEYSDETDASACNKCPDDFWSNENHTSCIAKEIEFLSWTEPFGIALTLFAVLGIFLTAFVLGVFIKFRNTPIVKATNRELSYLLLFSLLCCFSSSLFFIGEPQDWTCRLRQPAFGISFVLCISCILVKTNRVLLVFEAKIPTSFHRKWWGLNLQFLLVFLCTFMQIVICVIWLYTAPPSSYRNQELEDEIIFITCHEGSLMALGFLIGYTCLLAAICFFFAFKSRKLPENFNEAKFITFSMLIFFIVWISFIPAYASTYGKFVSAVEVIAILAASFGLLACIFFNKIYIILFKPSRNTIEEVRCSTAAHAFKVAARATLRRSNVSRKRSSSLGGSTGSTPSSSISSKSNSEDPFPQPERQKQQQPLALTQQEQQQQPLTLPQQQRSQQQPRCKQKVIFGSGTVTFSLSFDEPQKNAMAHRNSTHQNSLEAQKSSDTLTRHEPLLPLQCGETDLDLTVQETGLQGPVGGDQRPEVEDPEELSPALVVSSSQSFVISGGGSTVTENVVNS
Summary of the method: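 HEK293 cells transiently expressing human CaSR, prelabelled with myo-[3H]inositol. Increasing drug concentrations were applied in the presence of 2 mM extracellular Ca2+. [3H]IP accumulation is expressed as % of the 10 mM Ca2+ response, and EC50 and maximal stimulation come from the dose-response curve. Three to five independent experiments in triplicate.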

EC50	Structure (SMILES)
0.31 µM	C[C@@H](NCc1cc2ccccc2[nH]1)c1cccc2ccccc12
